The results in this text go back to ChEMBL document CHEMBL1142049, “1-(1-Naphthyl)piperazine as a novel template for 5-HT6 serotonin receptor ligands” (Bioorg Med Chem Lett, 2005).

The target in assay [1] is T1, 5-hydroxytryptamine receptor 6 (Homo sapiens, UniProt P50406). Nature of the assay: Binding affinity against 5 Hydroxy tryptamine 6 receptor. An outline of the steps: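 Human 5-HT6 cDNA transiently expressed in HEK-293 cells, switched to dialyzed-serum medium, harvested 75 h post-transfection, PBS-washed and frozen as pellets. Nonspecific binding defined with 10 µM clozapine. Ki values from triplicate determinations.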

The target of assay [2] is T1, 5-hydroxytryptamine receptor 6. Nature of the assay: pA2 against 5-Hydroxytryptamine 6 receptor.
Assay [3] has the same target. Nature of the assay: Binding affinity against 5-hydroxy tryptamine 6 receptor. An outline of the steps:
(§1)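 Human 5-HT6 cDNA transiently expressed in HEK-293 cells, switched to dialyzed-serum medium, harvested 75 h post-transfection, PBS-washed and frozen as pellets. [3H]LSD (1 nM final) displaced by unlabeled ligand (1–10,000 nM), 90 min at room temperature in 50 mM Tris-Cl, 10 mM MgCl2, 0.1 mM EDTA, pH 7.40. Nonspecific binding defined with 10 µM clozapine. Ki values from triplicate determinations.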

Assay [4] shares this target. The assay is described as follows: Binding affinity against 5-hydroxytryptamine 6 receptor. Summed up: as §1

T1 sequence (P50406 whole entry): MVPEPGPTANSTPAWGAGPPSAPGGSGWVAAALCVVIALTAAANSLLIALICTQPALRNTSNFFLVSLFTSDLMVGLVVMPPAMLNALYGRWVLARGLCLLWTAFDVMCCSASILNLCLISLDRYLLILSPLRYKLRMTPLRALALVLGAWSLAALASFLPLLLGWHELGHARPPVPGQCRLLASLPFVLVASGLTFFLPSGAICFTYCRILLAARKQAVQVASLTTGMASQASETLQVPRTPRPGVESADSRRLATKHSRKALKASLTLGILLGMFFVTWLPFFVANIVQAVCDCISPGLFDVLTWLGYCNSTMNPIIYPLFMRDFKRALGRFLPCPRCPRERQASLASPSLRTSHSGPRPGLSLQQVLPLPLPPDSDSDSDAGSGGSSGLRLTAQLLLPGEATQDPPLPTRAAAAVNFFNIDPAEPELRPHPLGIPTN

Take `COc1ccccc1N1CCNCC1`: the Ki in assay [1] stood at 1.2 nM.
On the same count and under the same terms, in the case of `O=C(c1ccccc1)c1ccc(N2CCNCC2)c2ccccc12` it was 57 nM.
Take `O=S(=O)(c1ccccc1)c1ccc(N2CCNCC2)c2ccccc12`: in assay [2], the pA2 came to 7.5. In addition, in assay [1], affinity was put at a Ki of 3.8 nM.
With `c1ccc2c(N3CCNCC3)cccc2c1`, the Ki in assay [3] turned out to be 120 nM; in assay [4] it was 100 nM.
Regarding `c1ccc(-c2ccc(N3CCNCC3)c3ccccc23)cc1`, affinity in assay [1] was put at a Ki of 190 nM.
In turn, `Nc1ccc(S(=O)(=O)c2ccc(N3CCNCC3)c3ccccc23)cc1` yielded a Ki in assay [1] of 0.9 nM. This Ki is about 210-fold lower than that of the molecule before.
The same measure, in the same setting: next, `Nc1ccc(S(=O)(=O)c2cc(Br)nc(N3CCNCC3)c2)cc1`: about 0.1 nM; `c1ccc(Cc2ccc(N3CCNCC3)c3ccccc23)cc1`: 35 nM; `O=S(=O)(c1ccc(NO)cc1)c1cccc2ccccc12`: 63 nM.
Same read-out and setting: in the case of `Nc1ccc(S(=O)(=O)c2cccc3ccccc23)cc1` it was 34 nM; in that of `CCc1cc(N2CCNCC2)c2ccccc2c1`, 21 nM; in that of `Nc1ccc(S(=O)(=O)c2cc(Br)nc(N3CCCC3)c2)cc1`, about 1 nM.
As to `c1ccc(-c2cc(N3CCNCC3)c3ccccc3c2)cc1`, the Ki in assay [1] came out at 9.3 nM.
`Brc1ccc(N2CCNCC2)c2ccccc12` yielded a Ki in assay [1] of 54 nM.

Broadly, the Ki is a dissociation constant, usually derived from enzyme kinetics or from competition with a known ligand. A high value points to a looser hold on the target. In general, pA2 refers to the negative logarithm of the molar antagonist concentration that doubles the agonist concentration needed for the same response.
